Test results published in ChEMBL document CHEMBL5058577, “EUbOPEN Chemogenomics Library 2 (Multiplex)” (2022).

Test system: U2OS
Test: Multiplex assay against U2OS
Assay type: toxicity, cell-based
Settings: human
Method in brief: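 Live cells were stained at seeding with Hoechst33342, BioTracker Green Microtubule Cytoskeleton Dye, MitoTracker Red and Annexin V Alexa Fluor 680. Following compound addition, they were imaged on a CQ1 microscope at 37°C and 5% CO2 and gated by CellPathfinder machine learning into Hoechst high-intensity objects or normal cells, with normal cells split into healthy, pyknosed or fragmented nuclei and pyknosed cells into mitotic or apoptotic. Tubulin, mitochondrial-mass and membrane-permeability phenotypes are per cents of healthy-nucleus cells.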

[1] = 12 h, 1 µM, compound concentration 1 uM, replicate 1
[2] = 12 h, 1 µM, compound concentration 1 uM, replicate 2
[3] = 12 h, 10 µM, compound concentration 10 uM, replicate 1
[4] = 12 h, 10 µM, compound concentration 10 uM, replicate 2
[5] = 24 h, 1 µM, compound concentration 1 uM, replicate 1
[6] = 24 h, 1 µM, compound concentration 1 uM, replicate 2
[7] = 24 h, 10 µM, compound concentration 10 uM, replicate 1
[8] = 24 h, 10 µM, compound concentration 10 uM, replicate 2
[9] = 48 h, 1 µM, compound concentration 1 uM, replicate 1
[10] = 48 h, 1 µM, compound concentration 1 uM, replicate 2
[11] = 48 h, 10 µM, compound concentration 10 uM, replicate 1
[12] = 48 h, 10 µM, compound concentration 10 uM, replicate 2

C[C@H](NC(=O)CNC(=O)c1cccc(Cl)c1)c1ccccc1
Population Apoptotic (%) [1]: 78%
Population Fragmented Nuclei (%) [1]: 26%
Population Healthy Nuclei (%) [1]: 61%
Population Hoechst High Intensity Objects (%) [1]: 3%
Population Membrane Permeable-Phenotype (%) [1]: 6%
Population Mitochondria Different-Phenotype (%) [1]: 4%
Population Mitotic Cells (%) [1]: 21%
Population Normal (%) [1]: 96%
Population Pyknosed Nuclei (%) [1]: 12%
Population Tubulin-Different-Phenotype (%) [1]: 2%
Total Cell Count [1]: 242
Population Apoptotic (%) [2]: 71%
Population Fragmented Nuclei (%) [2]: 20%
Population Healthy Nuclei (%) [2]: 68%
Population Membrane Permeable-Phenotype (%) [2]: 8%
Population Mitochondria Different-Phenotype (%) [2]: 2%
Population Mitotic Cells (%) [2]: 28%
Population Pyknosed Nuclei (%) [2]: 11%
Total Cell Count [2]: 124
Population Apoptotic (%) [3]: 68%
Population Fragmented Nuclei (%) [3]: 24%
Population Healthy Nuclei (%) [3]: 63%
Population Hoechst High Intensity Objects (%) [3]: 2%
Population Membrane Permeable-Phenotype (%) [3]: 9%
Population Mitochondria Different-Phenotype (%) [3]: 3%
Population Mitotic Cells (%) [3]: 31%
Population Normal (%) [3]: 97%
Population Pyknosed Nuclei (%) [3]: 11%
Population Tubulin-Different-Phenotype (%) [3]: 4%
Total Cell Count [3]: 198
Population Apoptotic (%) [4]: 66%
Population Fragmented Nuclei (%) [4]: 13%
Population Healthy Nuclei (%) [4]: 82%
Population Hoechst High Intensity Objects (%) [4]: 0%
Population Membrane Permeable-Phenotype (%) [4]: 2%
Population Mitotic Cells (%) [4]: 33%
Population Normal (%) [4]: 100%
Population Pyknosed Nuclei (%) [4]: 4%
Population Tubulin-Different-Phenotype (%) [4]: 2%
Total Cell Count [4]: 150
Population Apoptotic (%) [5]: 79%
Population Fragmented Nuclei (%) [5]: 19%
Population Healthy Nuclei (%) [5]: 71%
Population Hoechst High Intensity Objects (%) [5]: 2%
Population Membrane Permeable-Phenotype (%) [5]: 7%
Population Mitochondria Different-Phenotype (%) [5]: 2%
Population Mitotic Cells (%) [5]: 20%
Population Normal (%) [5]: 97%
Population Pyknosed Nuclei (%) [5]: 8%
Population Tubulin-Different-Phenotype (%) [5]: 2%
Total Cell Count [5]: 275
Population Apoptotic (%) [6]: 88%
Population Healthy Nuclei (%) [6]: 69%
Population Membrane Permeable-Phenotype (%) [6]: 4%
Population Mitochondria Different-Phenotype (%) [6]: 4%
Population Mitotic Cells (%) [6]: 11%
Population Pyknosed Nuclei (%) [6]: 10%
Population Tubulin-Different-Phenotype (%) [6]: 0%
Total Cell Count [6]: 168
Population Apoptotic (%) [7]: 90%
Population Fragmented Nuclei (%) [7]: 24%
Population Healthy Nuclei (%) [7]: 61%
Population Hoechst High Intensity Objects (%) [7]: 1%
Population Membrane Permeable-Phenotype (%) [7]: 6%
Population Mitochondria Different-Phenotype (%) [7]: 4%
Population Mitotic Cells (%) [7]: 9%
Population Normal (%) [7]: 98%
Population Pyknosed Nuclei (%) [7]: 13%
Population Tubulin-Different-Phenotype (%) [7]: 2%
Total Cell Count [7]: 239
Population Apoptotic (%) [8]: 71%
Population Fragmented Nuclei (%) [8]: 12%
Population Healthy Nuclei (%) [8]: 83%
Population Membrane Permeable-Phenotype (%) [8]: 4%
Population Mitochondria Different-Phenotype (%) [8]: 2%
Population Mitotic Cells (%) [8]: 28%
Population Pyknosed Nuclei (%) [8]: 3%
Population Tubulin-Different-Phenotype (%) [8]: 3%
Total Cell Count [8]: 189
Population Apoptotic (%) [9]: 74%
Population Fragmented Nuclei (%) [9]: 18%
Population Healthy Nuclei (%) [9]: 71%
Population Hoechst High Intensity Objects (%) [9]: 3%
Population Membrane Permeable-Phenotype (%) [9]: 6%
Population Mitochondria Different-Phenotype (%) [9]: 3%
Population Mitotic Cells (%) [9]: 25%
Population Normal (%) [9]: 96%
Population Pyknosed Nuclei (%) [9]: 10%
Population Tubulin-Different-Phenotype (%) [9]: 1%
Total Cell Count [9]: 401
Population Apoptotic (%) [10]: 100%
Population Fragmented Nuclei (%) [10]: 17%
Population Healthy Nuclei (%) [10]: 70%
Population Hoechst High Intensity Objects (%) [10]: 2%
Population Membrane Permeable-Phenotype (%) [10]: 4%
Population Mitotic Cells (%) [10]: 0%
Population Normal (%) [10]: 97%
Population Pyknosed Nuclei (%) [10]: 11%
Population Tubulin-Different-Phenotype (%) [10]: 2%
Total Cell Count [10]: 205
Population Apoptotic (%) [11]: 81%
Population Fragmented Nuclei (%) [11]: 19%
Population Healthy Nuclei (%) [11]: 73%
Population Hoechst High Intensity Objects (%) [11]: 2%
Population Membrane Permeable-Phenotype (%) [11]: 6%
Population Mitochondria Different-Phenotype (%) [11]: 2%
Population Mitotic Cells (%) [11]: 18%
Population Normal (%) [11]: 97%
Population Pyknosed Nuclei (%) [11]: 7%
Population Tubulin-Different-Phenotype (%) [11]: 4%
Total Cell Count [11]: 311
Population Apoptotic (%) [12]: 100%
Population Fragmented Nuclei (%) [12]: 12%
Population Healthy Nuclei (%) [12]: 80%
Population Hoechst High Intensity Objects (%) [12]: 1%
Population Membrane Permeable-Phenotype (%) [12]: 4%
Population Mitochondria Different-Phenotype (%) [12]: 1%
Population Mitotic Cells (%) [12]: 0%
Population Normal (%) [12]: 98%
Population Tubulin-Different-Phenotype (%) [12]: 1%
Total Cell Count [12]: 279
